What all share (type): cell-based
Test [1] is filed under the species Rattus norvegicus. In words: Inhibition of HSP90 in rat 50B11 cells assessed as decrease in c-jun protein expression at 1 uM incubated for 24 hrs followed by 10% FBS exposure for 2 hrs by Western blot analysis. In short, it runs like this:
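50B11 cells held in serum-free medium 24 h to arrest cycle and lower c-Jun, then given vehicle or 1.0 μM compound for 24 h; c-Jun induced by 10% FBS medium for 2 h. Lysates immunoblotted for c-Jun with actin control; densitometry gives fold change normalized to serum-free-then-serum control. Mean ±SEM, n >2.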
Background: In western blotting, separated proteins are transferred to a membrane and probed.

The species entered for test [2] is Rattus norvegicus. The test can be described thus: Inhibition of HSP90 in rat 50B11 cells assessed as increase in Hsp70 protein expression at 0.03 to 3 uM after 24 hrs by immunoblot assay. In short, it runs like this: (§1)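 Nontransfected 50B11 cells exposed 24 h to compound, with DMSO as negative control. Hsp70 detected by immunoblot; densitometry reports fold induction over DMSO. Mean ±SEM, n >2.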

The species entered for test [3] is Rattus norvegicus. The test can be described thus: Inhibition of HSP90 in rat 50B11 cells assessed as improvement in mitochondrial bioenergetics by measuring suppression of H2O2-induced reduction in oxygen consumption rate at 1 uM after 24 hrs by XF96 extracellular flux analyzer based method. In short, it runs like this: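 50B11 cells seeded in high-glucose DMEM with 10% FBS; after 12 h switched to high-glucose DMEM with 1% FBS plus 1.0 μM compound or DMSO for 24 h, then stressed with 0.5 mM H2O2 for 2 h. Intact-cell OCR and ECAR read on XF96 extracellular flux analyzer; maximal respiratory capacity from FCCP response; significance versus H2O2 alone, p<0.05.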

The species named for test [4] is Rattus norvegicus. The test can be described thus: Inhibition of HSP90 in rat 50B11 cells transfected with human HSPA1A promoter assessed as induction of human Hsp70 expression at 10 to 1000 nM incubated for 16 hrs by luciferase reporter gene assay.
The species named for test [5] is Rattus norvegicus. The test can be described thus: Inhibition of HSP90 in rat 50B11 cells assessed as increase in Hsp70 protein expression at 1 uM after 24 hrs by immunoblot assay. The method in brief: as §1

The source made the active and inactive calls. No cut-off for these calls is given here.

Turning to `COc1ccccc1COC1CCC(Oc2cc(O)c(CCNC(C)=O)c(-c3cccc(F)c3)c2)CC1` (configuration not stated), the inhibition result in the test listed under Rattus norvegicus [1] and in the test filed under Rattus norvegicus [2] was “Active” throughout. With `CO[C@@H]1[C@@H](O)[C@@H](O)[C@H](Oc2ccc(CCNC(C)=O)c(-c3cccc(F)c3)c2)OC1(C)C`, the inhibition entry in the test filed under Rattus norvegicus [3] and in the test listed under Rattus norvegicus [2] was “Active” throughout. In the case of `CC(=O)NCCc1ccc(OC2CCC(OCc3ccccc3)CC2)c(O)c1-c1cccc(F)c1` (configuration not stated), the inhibition entry in the test listed under Rattus norvegicus [2] was “Active”.

As for `COc1cccc(COC2CCC(Oc3ccc(CCNC(C)=O)c(-c4cccc(F)c4)c3)CC2)c1` (configuration not stated), in the test listed under Rattus norvegicus [4], the inhibition result is “Active”.

`CC(=O)NCCc1cc(C)c(OC2CCC(OCc3ccccc3)CC2)cc1-c1cccc(F)c1` (configuration not stated): the inhibition entry in the test filed under Rattus norvegicus [2] is “inactive”.

With `CC(=O)NCCc1ccc(OC2CCC(OCc3ccc(F)cc3)CC2)cc1-c1cccc(F)c1` (configuration not stated), the inhibition result in the test filed under Rattus norvegicus [4] is “Active”. `CC(=O)NCCc1ccc(OC2CCC(OCc3ccccc3Cl)CC2)cc1-c1cccc(F)c1` (configuration not stated): the inhibition entry in the test filed under Rattus norvegicus [4] and in the test filed under Rattus norvegicus [5] was “Active” throughout. On to `COc1ccccc1COC1CCC(Oc2ccc(CCNC(C)=O)c(-c3cccc(F)c3)c2)CC1` (configuration not stated), for which the inhibition entry in the test listed under Rattus norvegicus [5] is “Active”.

As for `CC(=O)NCCc1c(O)cc(OC2CCC(OCc3ccc(Cl)cc3)CC2)cc1-c1cccc(F)c1` (configuration not stated), the inhibition result in the test filed under Rattus norvegicus [2] is “Active”.

For the compound `COc1ccccc1COC1CCC(Oc2cc(-c3cccc(F)c3)c(CCNC(C)=O)cc2C)CC1` (configuration not stated), in the test filed under Rattus norvegicus [2], the inhibition entry was “inactive”. As to `CC(=O)Nc1cc2ccc(OCc3ccccc3Br)c(C)c2oc1=O`, in the test filed under Rattus norvegicus [4], the inhibition entry is “inactive”. Consider `CC(=O)NCCc1ccc(OC2CCC(OCc3c(Cl)cccc3Cl)CC2)cc1-c1cccc(F)c1` (configuration not stated), for which the inhibition entry in the test filed under Rattus norvegicus [4] is “Active”. Further, the inhibition entry in the test listed under Rattus norvegicus [5] is “inactive”. As for `CC(=O)Nc1cc2ccc(OCc3ccc(Cl)cc3)c(C)c2oc1=O`, in the test listed under Rattus norvegicus [4], the inhibition entry is “inactive”. Turning to `CC(=O)NCCc1ccc(OC2CCC(OCc3ccc(C(F)(F)F)cc3)CC2)cc1-c1cccc(F)c1` (configuration not stated), in the test listed under Rattus norvegicus [4], the inhibition entry was “Active”. For the same compound, the inhibition entry in the test filed under Rattus norvegicus [5] is “inactive”. For the compound `CC(=O)NCCc1ccc(OC2CCC(OCc3ccc(Br)cc3)CC2)c(O)c1-c1cccc(F)c1` (configuration not stated), the inhibition entry in the test listed under Rattus norvegicus [1] and in the test filed under Rattus norvegicus [2] was “Active” each time. `COc1cc(Cl)ccc1COC1CCC(Oc2ccc(CCNC(C)=O)c(-c3cccc(F)c3)c2)CC1` (configuration not stated): the inhibition result in the test filed under Rattus norvegicus [4] is “Active”. Moreover, the inhibition result in the test listed under Rattus norvegicus [5] was “inactive”. On to `CC(=O)NCCc1ccc(OC2CCC(OCc3ccccc3C)CC2)cc1-c1cccc(F)c1` (configuration not stated), for which the inhibition entry in the test filed under Rattus norvegicus [4] is “Active”. `CC(=O)NCCc1ccc(OC2CCC(OCc3ccc(Cl)cc3)CC2)c(O)c1-c1cccc(F)c1` (configuration not stated): in the test listed under Rattus norvegicus [2], the inhibition result was “Active”. Still for that read-out and setting: for `COc1cc(OC2CCC(OCc3ccccc3C)CC2)cc(-c2cccc(F)c2)c1CCNC(C)=O` (configuration not stated) the value was “Active”.

With `CC(=O)NCCc1ccc(OC2CCC(OCc3ccc(Br)cc3)CC2)cc1-c1cccc(F)c1` (configuration not stated), in the test filed under Rattus norvegicus [4], the inhibition result was “Active”.

With `CC(=O)NCCc1ccc(OC2CCC(OCc3ccc(Cl)cc3)[C@@H](O)[C@H]2O)cc1-c1cccc(F)c1` (some centres not stated), the inhibition result in the test listed under Rattus norvegicus [4] and in the test listed under Rattus norvegicus [5] was “Active” throughout.

On to `COc1ccccc1COC1CCC(Oc2ccc(CCNC(C)=O)c(-c3cccc(F)c3)c2O)CC1` (configuration not stated), for which the inhibition entry in the test filed under Rattus norvegicus [2] is “Active”. `COc1cc(C)ccc1COC1CCC(Oc2ccc(CCNC(C)=O)c(-c3cccc(F)c3)c2)CC1` (configuration not stated): the inhibition entry in the test listed under Rattus norvegicus [4] is “Active”.

With `CC(=O)NCCc1cc(C)c(OC2CCC(OCc3ccc(Br)cc3)CC2)cc1-c1cccc(F)c1` (configuration not stated), the inhibition entry in the test listed under Rattus norvegicus [2] is “inactive”. Turning to `CC(=O)NCCc1ccc(OC2CCC(OCc3ccc4ccccc4c3)CC2)cc1-c1cccc(F)c1` (configuration not stated), the inhibition entry in the test listed under Rattus norvegicus [4] is “Active”. Take `CO[C@@H]1[C@@H](O)[C@@H](O)[C@H](Oc2cc(-c3cccc(F)c3)c(CCNC(C)=O)cc2C)OC1(C)C`: the inhibition entry in the test listed under Rattus norvegicus [2] was “Active”. In the case of `CC(=O)Nc1cc2ccc(OCc3ccccc3)c(C)c2oc1=O`, the inhibition result in the test listed under Rattus norvegicus [4] is “inactive”. Same read-out and setting: for `COc1ccc(COC2CCC(Oc3ccc(CCNC(C)=O)c(-c4cccc(F)c4)c3)CC2)cc1` (configuration not stated) the value was “Active”. Consider `CC(=O)NCCc1ccc(OC2C=CC(OCc3ccc(Cl)cc3)CC2)cc1-c1cccc(F)c1` (configuration not stated), for which the inhibition result in the test filed under Rattus norvegicus [4] and in the test filed under Rattus norvegicus [5] was “Active” in each case. Consider `CC(=O)NCCc1ccc(OC2CCC(OCc3ccc(Cl)cc3)CC2)cc1-c1cccc(F)c1` (configuration not stated), for which the inhibition result in the test listed under Rattus norvegicus [4] was “Active”. Also, the inhibition entry in the test listed under Rattus norvegicus [5] was “inactive”. Consider `COc1ccccc1COC1CCC(Oc2cc(OC)c(CCNC(C)=O)c(-c3cccc(F)c3)c2)CC1` (configuration not stated), for which the inhibition entry in the test filed under Rattus norvegicus [2] is “Active”. Same read-out and setting: with `CC(=O)NCCc1c(O)cc(OC2CCC(OCc3ccc(Br)cc3)CC2)cc1-c1cccc(F)c1` (configuration not stated) the entry was “Active”.

For the compound `CC(=O)NCCc1c(O)cc(OC2CCC(OCc3ccccc3)CC2)cc1-c1cccc(F)c1` (configuration not stated), the inhibition entry in the test listed under Rattus norvegicus [1] and in the test listed under Rattus norvegicus [2] was “Active” in each case. For the compound `CC(=O)NCCc1c(O)cc(OC2CCC(OCc3ccccc3C)CC2)cc1-c1cccc(F)c1` (configuration not stated), the inhibition result in the test listed under Rattus norvegicus [2] is “Active”. As for `COc1cc(OC2CCC(OCc3ccc(Br)cc3)CC2)cc(-c2cccc(F)c2)c1CCNC(C)=O` (configuration not stated), the inhibition entry in the test filed under Rattus norvegicus [1] and in the test filed under Rattus norvegicus [2] was “Active” each time. On to `CO[C@@H]1[C@@H](O)[C@@H](O)[C@H](Oc2cc(O)c(CCNC(C)=O)c(-c3cccc(F)c3)c2)OC1(C)C`, for which the inhibition result in the test filed under Rattus norvegicus [1] is “Active”. For `CC(=O)NCCc1ccc(OC2CCC(OCc3ccccc3)CC2)cc1-c1cccc(F)c1` (configuration not stated), the inhibition entry in the test listed under Rattus norvegicus [3] and in the test listed under Rattus norvegicus [4] was “Active” each time. With `CC(=O)NCCc1ccc(OC2CCC(OCc3ccc(C(C)(C)C)cc3)CC2)cc1-c1cccc(F)c1` (configuration not stated), the inhibition entry in the test listed under Rattus norvegicus [4] is “Active”.

As to `COc1cc(O[C@@H]2OC(C)(C)[C@H](OC)[C@@H](O)[C@H]2O)cc(-c2cccc(F)c2)c1CCNC(C)=O`, in the test listed under Rattus norvegicus [1], the inhibition result is “Active”. As for `CC(=O)NCCc1ccc(OC2CCC(OCc3cccc(Cl)c3)CC2)cc1-c1cccc(F)c1` (configuration not stated), the inhibition result in the test filed under Rattus norvegicus [4] is “Active”. The same measure, in the same setting: with `CC(=O)NCCc1ccc(OC2CCC(OCc3ccccc3F)CC2)cc1-c1cccc(F)c1` (configuration not stated) the entry was “Active”; with `CC(=O)Nc1cc2ccc(O)c(C)c2oc1=O`, “inactive”. In the case of `CC(=O)NCCc1cc(C)c(OC2CCC(OCc3ccccc3C)CC2)cc1-c1cccc(F)c1` (configuration not stated), the inhibition entry in the test listed under Rattus norvegicus [2] was “inactive”. As to `COc1cc(OC2CCC(OCc3ccc(Cl)cc3)CC2)cc(-c2cccc(F)c2)c1CCNC(C)=O` (configuration not stated), the inhibition result in the test filed under Rattus norvegicus [3], in the test filed under Rattus norvegicus [1] and in the test listed under Rattus norvegicus [2] was “Active” each time.

For the compound `CC(=O)NCCc1ccc(OC2CCC(OCc3ccc(Cl)cc3Br)CC2)cc1-c1cccc(F)c1` (configuration not stated), the inhibition result in the test filed under Rattus norvegicus [4] is “Active”. `CC(=O)NCCc1ccc(OC2CCC(OCc3ccccc3C)CC2)c(O)c1-c1cccc(F)c1` (configuration not stated): in the test filed under Rattus norvegicus [2], the inhibition entry is “Active”. `CC(=O)NCCc1ccc(OC2CCC(OCc3ccc(C)cc3)CC2)cc1-c1cccc(F)c1` (configuration not stated): in the test filed under Rattus norvegicus [4], the inhibition entry is “Active”.

On to `COc1ccccc1COc1ccc2cc(NC(C)=O)c(=O)oc2c1C`, for which, in the test listed under Rattus norvegicus [4], the inhibition entry was “inactive”. With `CC(=O)NCCc1ccc(OC2CCC(OCc3ccccc3Br)CC2)cc1-c1cccc(F)c1` (configuration not stated), the inhibition result in the test filed under Rattus norvegicus [4] and in the test filed under Rattus norvegicus [5] was “Active” each time. Turning to `COc1cc(OC2CCC(OCc3ccccc3)CC2)cc(-c2cccc(F)c2)c1CCNC(C)=O` (configuration not stated), in the test listed under Rattus norvegicus [2], the inhibition entry is “Active”. For `CC(=O)NCCc1ccc(O)cc1-c1cccc(F)c1`, in the test listed under Rattus norvegicus [4], the inhibition entry is “inactive”.

Values taken from ChEMBL document CHEMBL4251564, “Development of noviomimetics that modulate molecular chaperones and manifest neuroprotective effects” (Eur J Med Chem, 2018).
